Measured values published in ChEMBL document CHEMBL1130337 (J Med Chem, 1997).

Key:
[1] = Inhibitory concentration against ACPD-sensitive radioligand [3H]glutamate binding to Group II Metabotropic glutamate receptor in rat forebrain membranes; assay type: cell membranes, Membrane
Summary of the method: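 Rat forebrain membranes; displacement of ACPD-sensitive [3H]glutamate binding (10 nM radioligand).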

[2] = species on record: Rattus norvegicus; assay: Compound was evaluated by measuring the ability to influence forskolin-stimulated cAMP formation in adult rat cerebral cortical slices; assay type: functional
Summary of the method: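 Adult rat cerebral cortical slices; cAMP formation stimulated with forskolin (30 µM), and suppression of that cAMP formation measured. EC50 values derived from concentration-response curves.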

[3] = target: Glutamate receptor ionotropic, kainate; assay: Inhibitory concentration against radioligand [3H]-Kainate binding to Ionotropic glutamate receptor kainate in rat forebrain membranes; assay type: cell membranes, Membrane
Summary of the method: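 Rat forebrain membranes; displacement of [3H]kainate (5 nM) binding. Compounds screened at concentrations up to 100 µM (triplicate analysis at 1, 10 and 100 µM).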

[4] = target: Glutamate receptor ionotropic, AMPA (Rattus norvegicus, UniProt P19490+P19491+P19492+P19493); assay: Inhibitory concentration against radioligand [3H]AMPA binding to Ionotropic glutamate receptor AMPA in rat forebrain membranes; assay type: cell membranes, Membrane
[5] = target: Glutamate NMDA receptor; assay: Inhibitory concentration against radioligand [3H]CGS-19,755 binding to N-methyl-D-aspartate glutamate receptor in rat forebrain membranes; assay type: cell membranes, Membrane
Summary of the method: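 Rat forebrain membranes; displacement of [3H]CGS19755 (10 nM) binding. Compounds screened at concentrations up to 100 µM (triplicate analysis at 1, 10 and 100 µM).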

[6] = species on record: Rattus norvegicus; assay: Compound was evaluated by measuring the ability to influence stimulated basal [3H]-IP formation in adult rat cerebral cortical slices.; assay type: functional
Summary of the method: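 Rat cerebral cortical slices labeled for [3H]phosphoinositide hydrolysis; accumulation of tritiated inositol monophosphates ([3H]IP) measured against basal levels. Concentrations tested up to 300 µM.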

[7] = species on record: Mus musculus; assay: Oral effective dose evaluated in mice by mouse limbic seizure assay; assay type: functional, Limbic system
Summary of the method: (§1)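 Male NIH Swiss mice (20-25 g) given test drug ip or po 30 min before unilateral intracerebral 1S,3R-ACPD (400 nmol), injected 2 mm lateral to bregma at 3.7 mm depth. Scored as the number of animals showing limbic seizures (clonic forelimb contractions, rearing, falling) during the observation period. ED50 in mg/kg.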

[8] = species on record: Mus musculus; assay: Oral effective dose was evaluated in mice by automated elevated plus-maze assay; assay type: functional
Summary of the method: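 Male NIH Swiss mice (20-35 g), acclimated ≥3 days on a 12 h light/dark cycle, dosed 30 min before a 5-min test on an automated elevated plus maze. Mice started on the closed platform; closed arm, open arm and nosepoke counts recorded. Dose-response for open arm activity gives the ED50 (mg/kg).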

[9] = system: Mus musculus; assay: Intraperitoneal effective dose evaluated in mice by mouse limbic seizure assay; assay type: functional, Limbic system; summary of the method: as §1

Row | SMILES | IC50 [1] [µM] | EC50 [2] [µM] | IC50 [3] [µM] | IC50 [4] [µM] | IC50 [5] [µM] | EC50 ([2]; Rattus norvegicus) [µM] | EC50 [6] [µM] | ED50 [7] [mg/kg] | ED50 [8] [mg/kg] | ED50 [9] [mg/kg]
1 | N[C@@]1(C(=O)O)CC[C@H]2[C@H](C(=O)O)[C@H]21 (racemic) | 0.318 | 0.086 |  |  |  |  |  |  |  | 
2 | N[C@]1(C(=O)O)CC[C@H]2[C@H](C(=O)O)[C@H]21 (racemic) | > 100 |  | > 100 | > 100 | 62.4 |  |  |  |  | 
3 | N[C@@]1(C(=O)O)CC[C@H]2[C@H](C(=O)O)[C@H]21 (stereo in doubt; (-)-9) | > 100 | > 300 | > 100 | > 100 | > 100 |  |  |  |  | > 100

Further lines, with some results ahead:

Row | IC50 [1] [µM] | EC50 [2] [µM] | IC50 [3] [µM] | IC50 [4] [µM] | IC50 [5] [µM] | EC50 ([2]; Rattus norvegicus) [µM] | EC50 [6] [µM] | SMILES | ED50 [7] [mg/kg] | ED50 [8] [mg/kg] | ED50 [9] [mg/kg]
4 | 0.454 |  | > 100 |  | > 100 | 1.1 | 25.4 | N[C@H](C(=O)O)[C@H]1C[C@@H]1C(=O)O |  |  | 
5 | 0.18 | 0.055 |  |  |  |  | > 300 | N[C@@]1(C(=O)O)CC[C@H]2[C@H](C(=O)O)[C@H]21 (stereo in doubt; (+)-9) | 45.6 | 0.5 | 17
